Assay results reported in ChEMBL document CHEMBL3046551, “Design, synthesis, and particular biological behaviors of chain-opening nitromethylene neonicotinoids with cis configuration” (2012).

Assays:
Type in all cases: functional
Aphis craccivora [1] = assay: Insecticidal activity against adult Aphis craccivora (cowpea aphid) assessed as […] activity at 500 mg/l after 24 hr
In short: (§1)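 Apterous adult aphids (40−60 per horsebean seedling) on seedlings dipped 5 s in DMF stock diluted with water containing Triton X-100 (0.1 mg L⁻¹); series concentrations 500.0, 250.0, 125.0 mg L⁻¹ and others. Held at 25 ± 1 °C, 50% RH. Triton water served as control. Mortality scored at 24 h, three repetitions, corrected, probit analysis.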

Empoasca = assay: Insecticidal activity against Empoasca (Green Leafhopper)
Aphis craccivora [2] = assay: Insecticidal activity against adult Aphis craccivora (cowpea aphid) assessed as […] activity after 24 hr; in short: as §1
Aphis craccivora [3] = assay: Repellent activity against adult Aphis craccivora (cowpea aphid) at 500 mg/l
In short: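 Y-tube olfactometer choice test. Aphid-free horsebean seedlings were dipped 5 s in DMF-dissolved compound diluted in water with Triton X-100 (0.1 mg L⁻¹) and dried. Treated and control seedlings were placed in opposite arms, and apterous adults were introduced into the third arm. The olfactometer was covered with black cloth at 25 ± 1 °C, 50% RH. Adults per arm were counted after 1 h; three repeats.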

## CCOC1CCC([N+](=O)[O-])=C(N(CC)Cc2ccc(Cl)nc2)N1C (stereo unspecified)
Aphis craccivora [1]
  mortality at 500 µg/mL: 17.7%

## N/C(=C\[N+](=O)[O-])NCc1ccc(Cl)nc1
Empoasca
  LC95: >200 ppm

## CCC1CC(OC(C)C)N(C)C(NCc2ccc(Cl)nc2)=C1[N+](=O)[O-] (stereo unspecified)
Aphis craccivora [1]
  mortality at 500 µg/mL: 83.6%

## CCOC1CC(C)C([N+](=O)[O-])=C(NCc2ccc(Cl)nc2)N1CC (stereo unspecified)
Aphis craccivora [1]
  mortality at 500 µg/mL: 85.2%

## CCCOC1CC(C)C([N+](=O)[O-])=C(NCc2ccc(Cl)nc2)N1CC (stereo unspecified)
Aphis craccivora [1]
  mortality at 500 µg/mL: 94.6%

## CCN1C(NCc2ccc(Cl)nc2)=C([N+](=O)[O-])C(C)CC1OC(C)C (stereo unspecified)
Aphis craccivora [1]
  mortality at 500 µg/mL: 75%

## CCC1CC(OC)N(CC)C(NCc2ccc(Cl)nc2)=C1[N+](=O)[O-] (stereo unspecified)
Aphis craccivora [1]
  mortality at 500 µg/mL: 84.5%

## CCCOC1CC(CC)C([N+](=O)[O-])=C(NCc2ccc(Cl)nc2)N1CC (stereo unspecified)
Aphis craccivora [1]
  mortality at 500 µg/mL: 93.4%

## COC1CC(C)C([N+](=O)[O-])=C2N(Cc3cnc(Cl)s3)CCN21 (stereo unspecified)
Aphis craccivora [2]
  LC50: 190 µM
Aphis craccivora [1]
  mortality at 500 µg/mL: 100%

## C=CCOC1CC(C)C([N+](=O)[O-])=C(N(CC)Cc2ccc(Cl)nc2)N1C (stereo unspecified)
Aphis craccivora [1]
  mortality at 500 µg/mL: 19.5%

## COC1CCC([N+](=O)[O-])=C(N(C)Cc2ccc(Cl)nc2)N1C (stereo unspecified)
Aphis craccivora [1]
  mortality at 500 µg/mL: 21.6%

## CCOC1CCC([N+](=O)[O-])=C(N(C)Cc2ccc(Cl)nc2)N1C (stereo unspecified)
Aphis craccivora [1]
  mortality at 500 µg/mL: 23.3%

## CCCOC1CCC([N+](=O)[O-])=C(N(C)Cc2ccc(Cl)nc2)N1C (stereo unspecified)
Aphis craccivora [1]
  mortality at 500 µg/mL: 15.2%

## CC(C)OC1CCC([N+](=O)[O-])=C(N(C)Cc2ccc(Cl)nc2)N1C (stereo unspecified)
Aphis craccivora [1]
  mortality at 500 µg/mL: 17.6%

## C=CCOC1CCC([N+](=O)[O-])=C(N(C)Cc2ccc(Cl)nc2)N1C (stereo unspecified)
Aphis craccivora [1]
  mortality at 500 µg/mL: 15.8%

## COC1CC(C)C([N+](=O)[O-])=C(N(C)Cc2ccc(Cl)nc2)N1C (stereo unspecified)
Aphis craccivora [1]
  mortality at 500 µg/mL: 23.4%

## CCOC1CC(C)C([N+](=O)[O-])=C(N(C)Cc2ccc(Cl)nc2)N1C (stereo unspecified)
Aphis craccivora [1]
  mortality at 500 µg/mL: 17.1%

## CCCOC1CC(C)C([N+](=O)[O-])=C(N(C)Cc2ccc(Cl)nc2)N1C (stereo unspecified)
Aphis craccivora [1]
  mortality at 500 µg/mL: 28.3%

## CC(C)OC1CC(C)C([N+](=O)[O-])=C(N(C)Cc2ccc(Cl)nc2)N1C (stereo unspecified)
Aphis craccivora [1]
  mortality at 500 µg/mL: 25.9%

## CCN(Cc1ccc(Cl)nc1)C1=C([N+](=O)[O-])CCC(O)N1C (stereo unspecified)
Aphis craccivora [1]
  mortality at 500 µg/mL: 16.2%

## CCN(Cc1ccc(Cl)nc1)C1=C([N+](=O)[O-])CCC(OC)N1C (stereo unspecified)
Aphis craccivora [1]
  mortality at 500 µg/mL: 24.3%

## CCCOC1CCC([N+](=O)[O-])=C(N(CC)Cc2ccc(Cl)nc2)N1C (stereo unspecified)
Aphis craccivora [1]
  mortality at 500 µg/mL: 23.7%

## CCN(Cc1ccc(Cl)nc1)C1=C([N+](=O)[O-])CCC(OC(C)C)N1C (stereo unspecified)
Aphis craccivora [1]
  mortality at 500 µg/mL: 15.3%

## CCN(Cc1ccc(Cl)nc1)C1=C([N+](=O)[O-])C(C)CC(OC)N1C (stereo unspecified)
Aphis craccivora [1]
  mortality at 500 µg/mL: 27.6%

## CCOC1CC(C)C([N+](=O)[O-])=C(N(CC)Cc2ccc(Cl)nc2)N1C (stereo unspecified)
Aphis craccivora [3]
  Repellency: 66.4%
Aphis craccivora [1]
  mortality at 500 µg/mL: 31.8%

## CCCOC1CC(C)C([N+](=O)[O-])=C(N(CC)Cc2ccc(Cl)nc2)N1C (stereo unspecified)
Aphis craccivora [1]
  mortality at 500 µg/mL: 27.2%

## CCN(Cc1ccc(Cl)nc1)C1=C([N+](=O)[O-])C(C)CC(OC(C)C)N1C (stereo unspecified)
Aphis craccivora [1]
  mortality at 500 µg/mL: 25.8%

## CC(C)OC1CC(C)C([N+](=O)[O-])=C2N(Cc3ccc(Cl)nc3)CCN21 (stereo unspecified)
Aphis craccivora [2]
  LC50: 262 µM
Aphis craccivora [1]
  mortality at 500 µg/mL: 100%

## O=[N+]([O-])/N=C1\NCCN1Cc1ccc(Cl)nc1 [IMIDACLOPRID]
Aphis craccivora [2]
  LC50: 30.9 µM
Aphis craccivora [1]
  mortality at 500 µg/mL: 100%

## CCN(Cc1ccc(Cl)nc1)/C(=C/[N+](=O)[O-])NC [NITENPYRAM]
Empoasca
  LC95: 40 ppm

## CCCOC1CC(C)C([N+](=O)[O-])=C2N(Cc3ccc(Cl)nc3)CCN21 (stereo unspecified) [PAICHONGDING]
Aphis craccivora [2]
  LC50: 91.8 µM
Aphis craccivora [1]
  mortality at 500 µg/mL: 100%
